The text below walks through data of ChEMBL document CHEMBL1156200, “Removal of sphingosine 1-phosphate receptor-3 (S1P(3)) agonism is essential, but inadequate to obtain immunomodulating 2-aminopropane-1,3-diol S1P(1) agonists with reduced effect on heart rate” (J Med Chem, 2010).

The test system of one series is Mus musculus. As to the kind of experiment: Immunomodulatory activity in ip dosed BALB/c mouse assessed as reduction in lymphocyte using FITC-conjugated hamster antimouse CD3e antibody by flow cytometry. It counts as functional. An outline of the steps: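 Male BALB/c mice given the alcohol form intraperitoneally; peripheral blood taken from posterior vena cava 24 h later, hemolyzed and fixed. CD3+ T and CD45R+ (B220) B cells counted by two-colour flow cytometry. ED50 is the dose lowering lymphocyte count by 50% versus vehicle-treated controls; 5 animals per compound.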
(In general: In flow cytometry, cells or beads pass a laser one at a time.)

Series [1] has as its target Sphingosine 1-phosphate receptor 1 (Homo sapiens, UniProt P21453). In words: Agonist activity at human S1P1 receptor expressed in human Chem1 cells assessed as intracellular calcium mobilization. The class given is functional, cell-based. On the technique in general: A change in cytosolic calcium serves as a functional read-out for many receptors and channels.
Series [2] deals with Sphingosine 1-phosphate receptor 3 (Homo sapiens, UniProt Q99500). In words: Agonist activity at human S1P3 receptor expressed in CHO cells assessed as intracellular calcium mobilization. It counts as functional, cell-based.
The next series has as its system Rattus norvegicus. In words: Toxicity in iv dosed Sprague-Dawley rat assessed as reduction in heart rate. It counts as organism-based. As to conditions: in vivo. An outline of the steps:
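Male Sprague-Dawley rats anesthetized with ip pentobarbital sodium (50 mg/kg); phosphate form injected iv over about 30 s at 0.03 to 3 mg/kg. Heart rate counted from R waves of lead II ECG before dosing and 1, 2, 3, 4, 5, 10 and 15 min after. ID50 is the dose lowering heart rate by 50% versus vehicle control; 3-6 animals per compound.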

Bounds are passed on as bounds.

The term ED50 denotes the dose that gives a 50% effect, or the effect in half of the subjects. For orientation: EC50 means the concentration needed to bring the measured effect to its halfway point.

Chain of Sphingosine 1-phosphate receptor 1 (P21453 whole entry): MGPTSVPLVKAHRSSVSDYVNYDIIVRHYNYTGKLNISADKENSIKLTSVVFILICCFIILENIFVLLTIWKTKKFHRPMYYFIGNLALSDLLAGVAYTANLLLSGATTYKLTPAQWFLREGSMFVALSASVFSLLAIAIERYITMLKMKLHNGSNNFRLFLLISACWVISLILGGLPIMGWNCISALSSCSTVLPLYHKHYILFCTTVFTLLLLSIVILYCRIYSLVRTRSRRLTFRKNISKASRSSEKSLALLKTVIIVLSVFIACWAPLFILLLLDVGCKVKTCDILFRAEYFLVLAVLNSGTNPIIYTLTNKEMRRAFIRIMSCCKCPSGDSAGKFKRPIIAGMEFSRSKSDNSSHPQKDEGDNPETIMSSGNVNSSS
Chain of Sphingosine 1-phosphate receptor 3 (Q99500 whole entry): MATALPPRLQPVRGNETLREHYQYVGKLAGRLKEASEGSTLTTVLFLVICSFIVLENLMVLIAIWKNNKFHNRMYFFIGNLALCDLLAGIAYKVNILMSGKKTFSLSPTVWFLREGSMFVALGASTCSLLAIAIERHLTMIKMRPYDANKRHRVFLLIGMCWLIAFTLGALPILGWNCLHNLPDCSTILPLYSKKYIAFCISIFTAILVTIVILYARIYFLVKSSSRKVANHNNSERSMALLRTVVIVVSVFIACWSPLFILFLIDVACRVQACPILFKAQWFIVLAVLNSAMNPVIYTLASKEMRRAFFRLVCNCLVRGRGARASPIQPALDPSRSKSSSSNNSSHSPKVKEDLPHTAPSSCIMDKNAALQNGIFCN

Regarding `NC(CO)(CO)CCc1ccc(-c2ccc(Sc3ccc(C(F)(F)F)cc3)cc2F)cc1`, in the series on Mus musculus, the ED50 came out at 0.34 mg/kg.
On the same count and under the same terms, in the case of `CCCCOc1ccc(-c2ccc(CCC(N)(CO)CO)cc2)c(C)c1` it was 3.4 mg/kg.
In the case of `CCCCOc1ccc(-c2ccc(CCC(N)(CO)COP(=O)(O)O)cc2)cc1` (configuration not stated), the EC50 is 0.81 nM in series [1] and over 1000 nM in series [2]. Further, the ID50 with Rattus norvegicus came to 0.008 mg/kg.
Consider `Cc1ccc(Sc2ccc(-c3ccc(CCC(N)(CO)COP(=O)(O)O)cc3)c(F)c2)cc1` (configuration not stated), for which the results for the concentration giving a half-maximal response (EC50) in series [1] and in series [2] were 3 nM and over 1000 nM, respectively.
In the case of `NC(CO)(CCc1ccc(-c2ccc(OCc3ccccc3)cc2F)cc1)COP(=O)(O)O` (configuration not stated), the EC50 in series [1] amounted to 1.1 nM; in series [2], 4.1 nM. Also, the ID50 with Rattus norvegicus was determined as 0.014 mg/kg.
With `CCCCOc1ccc(-c2ccc(CCC(N)(CO)CO)cc2)c(F)c1`, the 50% effective dose (ED50) in the series on Mus musculus amounted to 0.06 mg/kg.
The same measure, in the same setting: in the case of `CCCCOc1ccc(-c2ccc(CCC(N)(CO)CO)cc2)cc1Cl` it was 1.3 mg/kg.
On the same count and under the same terms, in the case of `CCCCOc1ccc(-c2ccc(CCC(N)(CO)CO)cc2)cc1F` it was 0.21 mg/kg.
For the compound `Cc1ccc(Oc2ccc(-c3ccc(CCC(N)(CO)COP(=O)(O)O)cc3)c(F)c2)cc1` (configuration not stated), the EC50 is 1.8 nM in series [1] and 83 nM in series [2]. Moreover, the ID50 in the series on Rattus norvegicus came out at 0.016 mg/kg.
For `NC(CO)(CO)CCc1ccc(-c2ccc(OCc3ccccc3)cc2)cc1Cl`, the 50% effective dose (ED50) with Mus musculus is 0.13 mg/kg.
On the same count and under the same terms, in the case of `NC(CO)(CO)CCc1ccc(-c2ccc(SCc3ccccc3)cc2F)cc1` it was 0.04 mg/kg.
For the compound `NC(CO)(CO)CCc1ccc(-c2ccc(Sc3ccc(Cl)cc3)cc2F)cc1`, in the series on Mus musculus, the ED50 was found to be 0.18 mg/kg.
As to `NC(CO)(CCc1ccc(-c2ccc(OCc3ccccc3)cc2)cc1Cl)COP(=O)(O)O` (configuration not stated), the concentration for a half-maximal effect (EC50) in series [1] is 1.6 nM; in series [2] it was 13 nM. Further, the ID50 in the series on Rattus norvegicus is 0.017 mg/kg.
With `NC(CO)(CCc1ccc(-c2ccc(Sc3ccccc3)cc2F)cc1)COP(=O)(O)O` (configuration not stated), the EC50 in series [1] was 3.6 nM; in series [2] it was over 1000 nM.
For the compound `COc1ccc(Sc2ccc(-c3ccc(CCC(N)(CO)CO)cc3)c(F)c2)cc1`, the median effective dose (ED50) with Mus musculus was determined as 0.28 mg/kg.
Regarding `CCCCOc1ccc(-c2ccc(CCC(N)(CO)COP(=O)(O)O)cc2)c(F)c1.F` (configuration not stated), the half-maximal effective concentration (EC50) in series [1] came to 0.53 nM; in series [2], 51 nM. In the series with Rattus norvegicus, the ID50 stood at 0.009 mg/kg.
In the case of `Cc1cccc(Sc2ccc(-c3ccc(CCC(N)(CO)COP(=O)(O)O)cc3)c(F)c2)c1` (configuration not stated), the EC50 in series [1] is 2 nM; in series [2], over 1000 nM. Further, the ID50 in the series with Rattus norvegicus came to 0.063 mg/kg.
Turning to `CCCCOc1ccc(-c2ccc(CCC(N)(CO)COP(=O)(O)O)c(Cl)c2)cc1` (configuration not stated), the concentration giving a half-maximal response (EC50) in series [1] is 0.62 nM; in series [2] it was over 1000 nM. The ID50 in the series on Rattus norvegicus was 0.013 mg/kg.
Regarding `Cc1ccc(Sc2ccc(-c3ccc(CCC(N)(CO)CO)cc3)c(F)c2)cc1`, the 50% effective dose (ED50) in the series on Mus musculus came out at 0.05 mg/kg.
As to `CCCCCCCCc1ccc(CCC(N)(CO)COP(=O)(O)O)cc1` (configuration not stated), the ID50 in the series with Rattus norvegicus is 0.012 mg/kg.
Take `CCCCCCCCc1ccc(CCC(N)(CO)CO)cc1` [FINGOLIMOD]: the 50% effective dose (ED50) in the series on Mus musculus came out at 0.02 mg/kg.
As for `CC(C)c1ccc(Sc2ccc(-c3ccc(CCC(N)(CO)CO)cc3)c(F)c2)cc1`, the ED50 with Mus musculus stood at 0.15 mg/kg.
Regarding `NC(CO)(CCc1ccc(-c2ccc(Oc3ccccc3)cc2)cc1Cl)COP(=O)(O)O` (configuration not stated), the EC50 in series [1] is 4.7 nM; in series [2] it was over 1000 nM. Further, the ID50 in the series on Rattus norvegicus was found to be 0.087 mg/kg.
Take `NC(CO)(CO)CCc1ccc(-c2ccc(Oc3ccccc3)cc2)cc1Cl`: the ED50 with Mus musculus came to 0.16 mg/kg.
In the case of `CCCCOc1ccc(-c2ccc(CCC(N)(CO)COP(=O)(O)O)cc2)cc1F` (configuration not stated), the EC50 was 1.3 nM in series [1] and over 1000 nM in series [2].
In the case of `NC(CO)(CCc1ccc(-c2ccc(SCc3ccccc3)cc2F)cc1)COP(=O)(O)O` (configuration not stated), the EC50 in series [1] came out at 0.84 nM; in series [2], 4.9 nM. In the series on Rattus norvegicus, the ID50 was found to be 0.008 mg/kg.
`Cc1ccc(Sc2ccc(-c3ccc(CCC(N)(CO)CO)c(Cl)c3)c(F)c2)cc1`: in the series with Mus musculus, the ED50 was found to be 0.04 mg/kg.
As to `CCCCOc1ccc(-c2ccc(CCC(N)(CO)COP(=O)(O)O)cc2)cc1Cl` (configuration not stated), the half-maximal effective concentration (EC50) in series [1] is 3.1 nM; in series [2], over 1000 nM.
Consider `CCCCOc1ccc(-c2ccc(CCC(N)(CO)CO)c(Cl)c2)cc1`, for which the median effective dose (ED50) with Mus musculus stood at 0.08 mg/kg.
Consider `CCCCOc1cc(F)c(-c2ccc(CCC(N)(CO)CO)cc2)cc1F`, for which the ED50 with Mus musculus amounted to 0.15 mg/kg.
For `Cc1cccc(Sc2ccc(-c3ccc(CCC(N)(CO)CO)cc3)c(F)c2)c1`, the ED50 in the series on Mus musculus turned out to be 0.13 mg/kg.
Take `CCCCOc1cc(F)c(-c2ccc(CCC(N)(CO)COP(=O)(O)O)cc2)cc1F` (configuration not stated): the half-maximal effective concentration (EC50) is 1.2 nM in series [1] and over 1000 nM in series [2].
On to `Cc1ccc(Sc2ccc(-c3ccc(CCC(N)(CO)COP(=O)(O)O)c(Cl)c3)c(F)c2)cc1` (configuration not stated), for which the EC50 in series [1] was 4.2 nM; in series [2], over 1000 nM. The ID50 with Rattus norvegicus turned out to be 0.016 mg/kg.
Take `COc1cccc(Sc2ccc(-c3ccc(CCC(N)(CO)CO)cc3)c(F)c2)c1`: the ED50 in the series on Mus musculus worked out at 0.11 mg/kg.
Same read-out and setting: in the case of `NC(CO)(CO)CCc1ccc(-c2ccc(OCc3ccccc3)cc2F)cc1` it was 0.01 mg/kg; in that of `NC(CO)(CO)CCc1ccc(-c2ccc(Oc3ccccc3)cc2)cc1`, 0.25 mg/kg.
Same read-out and setting: next, `NC(CO)(CO)CCc1ccc(-c2ccc(Sc3ccccc3)cc2F)cc1`: 0.42 mg/kg.
Regarding `CCCCCc1ccc(-c2ccc(CCC(N)(CO)COP(=O)(O)O)c(Cl)c2)cc1` (configuration not stated), the concentration giving a half-maximal response (EC50) is 0.64 nM in series [1] and over 1000 nM in series [2].
Consider `NC(CO)(CCc1ccc(-c2ccc(Oc3ccccc3)cc2)cc1)COP(=O)(O)O` (configuration not stated), for which the concentration for a half-maximal effect (EC50) in series [1] is 21 nM; in series [2], over 1000 nM. The ID50 in the series on Rattus norvegicus was found to be 0.14 mg/kg.
On to `CCCCCc1ccc(-c2ccc(CCC(N)(CO)COP(=O)(O)O)cc2)c(F)c1` (configuration not stated), for which the values for the concentration for a half-maximal effect (EC50) in series [1] and in series [2] were 1.1 nM and over 1000 nM, respectively.
For `NC(CO)(CO)CCc1ccc(-c2ccc(SCc3ccccc3)cc2)cc1Cl`, the ED50 in the series on Mus musculus was found to be 0.08 mg/kg.
On the same count and under the same terms, in the case of `CCCCCc1ccc(-c2ccc(CCC(N)(CO)CO)c(Cl)c2)cc1` it was 0.11 mg/kg; in that of `CCc1ccc(Sc2ccc(-c3ccc(CCC(N)(CO)CO)cc3)c(F)c2)cc1`, 0.04 mg/kg.
Still for that read-out and setting: next, `Cc1ccc(Oc2ccc(-c3ccc(CCC(N)(CO)CO)cc3)c(F)c2)cc1`: 0.04 mg/kg; `CCCCCc1ccc(-c2ccc(CCC(N)(CO)CO)cc2)c(F)c1`: 0.1 mg/kg.
The same measure, in the same setting: next, `CCCCOc1ccc(-c2ccc(CCC(N)(CO)CO)cc2)cc1`: 0.22 mg/kg; `NC(CO)(CO)CCc1ccc(-c2ccc(Sc3cccc(F)c3)cc2F)cc1`: 0.16 mg/kg.
Consider `NC(CO)(CO)CCc1ccc(-c2ccc(Sc3ccc(F)cc3)cc2F)cc1`, for which the median effective dose (ED50) in the series with Mus musculus was 0.07 mg/kg.
